Source: ChEMBL document CHEMBL1131331, “Structure-activity studies on anticonvulsant sugar sulfamates related to topiramate. Enhanced potency with cyclic sulfate derivatives” (J Med Chem, 1998)

Legend:
Mus musculus [1] = assay: Effective dose against maximal electroshock seizures in mice, at 4 hr following oral administration of 10 mg/kg of compound; type: functional
Mus musculus [2] = assay: Activity against maximal electroshock seizures in mice, 4 hr following oral administration of 35 mg/kg of compound; type: functional
Summary of the method: (§1)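 Mouse maximal electroshock seizure test. An electric shock is applied through corneal electrodes, and block of the hind-limb tonic-extensor seizure is scored. Compounds are given orally, usually to 10 mice per group, and tested 4 h after dosing. The result is reported as percent of dosed animals protected at the stated dose.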

Mus musculus [3] = assay: Compound activity was measured at 4 hr following administration of the oral dosage (perorally) 5 mg/kg in mice, and is reported as percent block at the given dose.; type: functional; summary of the method: as §1
[4] = (§2) Partition coefficient (logP); type: physicochemical; settings: octanol/water
Summary of the method: (§3)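 Apparent octanol–water partition coefficient D, measured in unbuffered water (pH 7.2–7.6) using an HPLC refractive-index assay. True P is calculated as […], and P7.4 as P/[1 + 10^(7.4 − pKa)], using pKa values from potentiometric titration.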

[5] = Pharmacokinetic parameter :log P7.4 log P value at pH 7.4; type: physicochemical; settings: buffer, read-out: Log D7.4; summary of the method: as §3
[6] = Pharmacokinetic parameter :The dissociation constant values at 25 degrees C, obtained by potentiometric titration.; type: ADME
[7] = as §2; type: physicochemical; settings: octanol/water; summary of the method: as §3; remark: listed apart in the source
Mus musculus [8] = assay: Activity against maximal electroshock seizures in mice, 4 hr following oral administration of 300 mg/kg of compound; type: functional; summary of the method: as §1
Mus musculus [9] = assay: Activity against maximal electroshock seizures in mice, 4 hr following oral administration of 75 mg/kg; type: functional; summary of the method: as §1
[10] = pH 7.4 value at 7.61 pH; type: ADME; summary of the method: as §3
Mus musculus [11] = assay: Compound activity was measured at 4 hr following administration of the oral dosage (perorally) 300 mg/kg in mice, and is reported as percent block at the given dose.; type: functional; summary of the method: as §1
Mus musculus [12] = assay: Activity against maximal electroshock seizures in mice, 4 hr following oral administration of 37.5 mg/kg of compound; type: functional; summary of the method: as §1
Mus musculus [13] = assay: Activity against maximal electroshock seizures in mice, 4 hr following oral administration of 18.75 mg/kg of compound; type: functional; summary of the method: as §1
Mus musculus [14] = assay: Activity against maximal electroshock seizures in mice, 4 hr following oral administration of 40 mg/kg of compound; type: functional; summary of the method: as §1
Mus musculus [15] = assay: Activity against maximal electroshock seizures in mice, 4 hr following oral administration of 80 mg/kg of compound; type: functional; summary of the method: as §1
Mus musculus [16] = assay: Activity against maximal electroshock seizures in mice, 4 hr following oral administration of 30 mg/kg of compound; type: functional; summary of the method: as §1
Mus musculus [17] = assay: Activity against maximal electroshock seizures in mice, 4 hr following oral administration of 15 mg/kg of compound; type: functional; summary of the method: as §1
Rattus norvegicus [18] = species on record: Rattus norvegicus; assay: Compound was tested for the effective dose (ED50) for each time point in Rats. 95% confidence limits are given in parentheses 16 Hour; type: functional
Summary of the method: (§4)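 Rat MES time-course study. Compounds are given orally, and block of the hind-limb tonic-extensor seizure induced by corneal electroshock is assessed at each time point. For each time point, the ED50 (mg/kg) is reported with 95% confidence limits.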

Rattus norvegicus [19] = species on record: Rattus norvegicus; assay: Compound was tested for the effective dose (ED50) for each time point in Rats. 95% confidence limits are given in parentheses 4 Hour; type: functional; summary of the method: as §4
[20] = Inhibition concentration by inhibition of carbonic anhydrase from synaptosomes in Rat. 95% confidence limits are given in parentheses.; type: subcellular, Brain
Mus musculus [21] = species on record: Mus musculus; assay: Compound was tested for the effective dose (ED50) for each time point in Mice. 95% confidence limits are given in parentheses 16 Hour; type: functional
Summary of the method: (§5)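 Mouse MES time-course study. Compounds are given orally, and hind-limb tonic-extensor block after corneal-electrode shock is scored at each time point. For each time point, the ED50 (mg/kg) is reported with 95% confidence limits.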

Rattus norvegicus [22] = species on record: Rattus norvegicus; assay: Compound was tested for the effective dose (ED50) for each time point in Rats. 95% confidence limits are given in parentheses 8 Hour; type: functional; summary of the method: as §4
Mus musculus [23] = species on record: Mus musculus; assay: Compound was tested for the effective dose (ED50) for each time point in Mice. 95% confidence limits are given in parentheses 2 Hour; type: functional
Mus musculus [24] = species on record: Mus musculus; assay: Compound was tested for the effective dose (ED50) for each time point in Mice. 95% confidence limits are given in parentheses 1 Hour; type: functional
Mus musculus [25] = species on record: Mus musculus; assay: Compound was tested for the effective dose (ED50) for each time point in Mice. 95% confidence limits are given in parentheses 24 Hour; type: functional; summary of the method: as §5
[26] = Inhibition concentration by inhibition of carbonic anhydrase from brain in Rat. 95% confidence limits are given in parentheses.
[27] = Inhibition concentration of the compounds were determined by inhibition of carbonic anhydrase from kidney in Rat. 95% confidence limits are given in parentheses.
Mus musculus [28] = species on record: Mus musculus; assay: Compound was tested for the effective dose (ED50) for each time point in Mice. 95% confidence limits are given in parentheses 12 hr; type: functional; summary of the method: as §5
Rattus norvegicus [29] = species on record: Rattus norvegicus; assay: Compound was tested for the effective dose (ED50) for each time point in Rats. 95% confidence limits are given in parentheses 48 Hour; type: functional; summary of the method: as §4
Rattus norvegicus [30] = species on record: Rattus norvegicus; assay: Compound was tested for the effective dose (ED50) for each time point in Rats. 95% confidence limits are given in parentheses 1 Hour; type: functional; summary of the method: as §4
[31] = Inhibition concentration by inhibition of carbonic anhydrase from myelin in Rat. 95% confidence limits are given in parentheses.
[32] = pH 7.4 value at 7.35 pH; type: ADME; summary of the method: as §3
[33] = Inhibition concentration by inhibition of carbonic anhydrase from blood in Rat. 95% confidence limits are given in parentheses.
[34] = as §2; type: physicochemical; settings: octanol/water; summary of the method: as §3; remark: listed apart in the source
Rattus norvegicus [35] = species on record: Rattus norvegicus; assay: Compound was tested for the effective dose (ED50) for each time point in Rats. 95% confidence limits are given in parentheses 2 Hour; type: functional; summary of the method: as §4
Rattus norvegicus [36] = species on record: Rattus norvegicus; assay: Compound was tested for the effective dose (ED50) for each time point in Rats. 95% confidence limits are given in parentheses 12 Hour; type: functional; summary of the method: as §4
Rattus norvegicus [37] = species on record: Rattus norvegicus; assay: Compound was tested for the effective dose (ED50) for each time point in Rats. 95% confidence limits are given in parentheses 24 Hour; type: functional; summary of the method: as §4
[38] = Inhibition concentration by inhibition of carbonic anhydrase from synaptosomes in Rat
[39] = Inhibition concentration by inhibition of carbonic anhydrase from kidney in Rat
[40] = Inhibition concentration by inhibition of carbonic anhydrase from myelin in Rat
[41] = Inhibition concentration by inhibition of carbonic anhydrase from blood in Rat
[42] = Inhibition concentration by inhibition of carbonic anhydrase from brain in Rat
Mus musculus [43] = species on record: Mus musculus; assay: Compound was tested for the effective dose (ED50) for each time point in Mice. 95% confidence limits are given in parentheses 4 Hour; type: functional
[44] = Inhibition concentration by inhibition of carbonic anhydrase from kidney in Rat. 95% confidence limits are given in parentheses.
[45] = pH 7.4 value at pH 7.25; type: ADME; summary of the method: as §3

CC1(C)O[C@@H]2[C@@H](CC[C@@]3(COS(N)(=O)=O)OC(C)(C)O[C@@H]23)O1
ED50 (Mus musculus [1]): 16.6 mg/kg
Block (Mus musculus [2]): 80%
Block (Mus musculus [3]): 30%

CCC1(CC)O[C@@H]2[C@@H](CO[C@@]3(COS(N)(=O)=O)OC(C)(C)O[C@@H]23)O1
logP [4]: 1.52
logD [5]: 1.5
pKa [6]: 8.62
logP [7]: 1.55
Block (Mus musculus [8]): 80%
Block (Mus musculus [9]): 0%
P7.4 [10]: 31.5

CC(C)(C)OC(=O)N=S1O[C@@H]2[C@@H](CO[C@@]3(COS(N)(=O)=O)OC(C)(C)O[C@@H]23)O1 (stereo not given in full)
Block (Mus musculus [11]): 40%

CC1(C)O[C@H]2[C@H](O)[C@@H](Cl)CO[C@@]2(COS(N)(=O)=O)O1
ED50 (Mus musculus [1]): 24 mg/kg
Block (Mus musculus [12]): 90%
Block (Mus musculus [13]): 50%

CC1(C)O[C@H]2[C@H](CO[C@]3(COS(N)(=O)=O)OC(C)(C)O[C@H]23)O1
ED50 (Mus musculus [1]): 82 mg/kg
Block (Mus musculus [14]): 20%
Block (Mus musculus [15]): 50%

CC1(C)O[C@@H]2[C@H]3OS(=O)(=O)O[C@H]3CO[C@]2(COS(N)(=O)=O)O1
ED50 (Mus musculus [1]): 22 mg/kg
Block (Mus musculus [16]): 80%
Block (Mus musculus [17]): 30%

CC1(C)O[C@H]2[C@@H]3OS(=O)(=O)O[C@@H]3CO[C@@]2(COS(N)(=O)=O)O1
logP [4]: 0.42
ED50 (Rattus norvegicus [18]): 2.5 mg/kg
ED50 (Rattus norvegicus [19]): 1.7 mg/kg
IC50 [20]: 21 nM
ED50 (Mus musculus [21]): 50 mg/kg
ED50 (Rattus norvegicus [22]): 1 mg/kg
ED50 (Mus musculus [23]; Mus musculus, 2 h, read-out: ED50): 6.6 mg/kg
logD [5]: 0.38
ED50 (Mus musculus [24]; Mus musculus, 1 h, read-out: ED50): 8.6 mg/kg
ED50 (Mus musculus [25]): 72 mg/kg
IC50 [26]: 21 nM
IC50 [27]: 130 nM
ED50 (Mus musculus [28]): 23 mg/kg
pKa [6]: 8.51
ED50 (Rattus norvegicus [29]): 18 mg/kg
ED50 (Rattus norvegicus [30]): 3.8 mg/kg
logP [7]: -1.01
IC50 [31]: 52 nM
P7.4 [32]: 2.42
IC50 [33]: 0.084 µM
logP [34]: 2.44
ED50 (Rattus norvegicus [35]): 5.1 mg/kg
ED50 (Rattus norvegicus [36]): 1.3 mg/kg
Block (Mus musculus [2]): 100%
ED50 (Rattus norvegicus [37]): 2.6 mg/kg

CC(=O)Nc1nnc(S(N)(=O)=O)s1 [ACETAZOLAMIDE]
IC50 [38]: 7 nM
IC50 [39]: 650 nM
IC50 [40]: 24 nM
IC50 [41]: 37 nM
IC50 [42]: 12 nM

CC1(C)O[C@@H]2[C@@H](CO[C@@]3(COS(N)(=O)=O)OC(C)(C)O[C@@H]23)O1 [TOPIRAMATE]
logP [4]: 0.53
ED50 (Rattus norvegicus [18]): 103 mg/kg
ED50 (Rattus norvegicus [19]): 6.7 mg/kg
IC50 [20]: 4840 nM
ED50 (Mus musculus [1]): 53 mg/kg
ED50 (Rattus norvegicus [22]): 15 mg/kg
ED50 (Mus musculus [23]): 47.6 mg/kg
logD [5]: 0.51
ED50 (Mus musculus [24]): 43.8 mg/kg
ED50 (Mus musculus [25]): > 1000 mg/kg
IC50 [26]: 4550 nM
ED50 (Mus musculus [43]): 53.5 mg/kg
ED50 (Mus musculus [28]): 246 mg/kg
pKa [6]: 8.66
ED50 (Rattus norvegicus [29]): > 1000 mg/kg
ED50 (Rattus norvegicus [30]): 15 mg/kg
logP [7]: 0.5
IC50 [31]: 1360 nM
IC50 [44]: 8.35 µM
IC50 [33]: 8.89 µM
logP [34]: 3.26
ED50 (Rattus norvegicus [35]): 16 mg/kg
ED50 (Rattus norvegicus [36]): 34 mg/kg
ED50 (Rattus norvegicus [37]): 153 mg/kg
P7.4 [45]: 3.31
